From ChEMBL document CHEMBL4376878, “Potent Thiophene Antagonists of Human Complement C3a Receptor with Anti-Inflammatory Activity” (J Med Chem, 2020) come the findings set out here.

Molecules are shown by their SMILES. Active and inactive are the calls of the source. The rule behind the calls is not given here.

For data set [1], the target named is T1, C3a anaphylatoxin chemotactic receptor (Homo sapiens, UniProt Q16581).
T1 sequence (Q16581 whole entry): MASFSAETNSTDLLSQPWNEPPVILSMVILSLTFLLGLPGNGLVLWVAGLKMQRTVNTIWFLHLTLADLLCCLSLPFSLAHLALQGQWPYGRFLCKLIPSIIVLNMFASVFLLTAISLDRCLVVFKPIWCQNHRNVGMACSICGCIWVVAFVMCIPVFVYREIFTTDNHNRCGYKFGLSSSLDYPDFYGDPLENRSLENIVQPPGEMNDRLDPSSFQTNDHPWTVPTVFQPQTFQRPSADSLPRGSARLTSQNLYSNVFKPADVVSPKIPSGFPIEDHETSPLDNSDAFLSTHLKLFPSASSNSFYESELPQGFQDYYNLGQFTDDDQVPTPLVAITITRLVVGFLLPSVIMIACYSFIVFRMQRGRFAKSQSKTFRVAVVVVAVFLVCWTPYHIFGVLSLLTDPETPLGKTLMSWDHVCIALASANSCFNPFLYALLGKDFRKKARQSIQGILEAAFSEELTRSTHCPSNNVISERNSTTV
The data set is described as follows: Agonist activity at C3a receptor in human MDM cells assessed as induction of intracellular calcium release measured at 1 sec interval for => 200 secs by Fluo-3 AM dye-based FLIPR assay. The data set is classed as cell-based. A digest of the protocol:
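HMDMs were differentiated from CD14⁺ monocytes with M-CSF (100 ng/mL) for 7 days and seeded overnight at 5 × 10⁴ cells/well. Cells were loaded with 4 μM Fluo-3 AM for 1 h at 37 °C, then placed in HBSS with 2.5 mM probenecid and 20 mM HEPES, pH 7.4. Agonist was added on FLIPR and read at ex 495/em 520 nm. EC50 is relative to the maximum from 1 μM C3a; n ≥ 3.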

Data set [2] in a line: Stability of the compound in rat plasma at 1 mM measured after 4 hrs by LC-MS analysis. The data set is classed as ADME, cell-free. A digest of the protocol: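 Compound added to rat plasma from 1 mM DMSO stock (stock concentration) and incubated at 37 °C. Samples taken at 0, 5, 15, 30, 60, 120 and 240 min, quenched in MeCN/H₂O 9:1, centrifuged and analyzed by LC-MS. Plasma activity checked with SLIGRL-NH₂.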

Data set [3] can be described thus: Stability of the compound in rat liver microsomes at 1 uM preincubated for 5 mins followed by NADPH addition and measured after 1 hr by LC-MS/MS analysis. It is filed as ADME, Microsome. The method, boiled down: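 Compound at 1 μM in 100 mM phosphate buffer, pH 7.4 (0.1% DMSO), was incubated with rat liver microsomes […] at 37 °C before further NADPH was added. Aliquots taken at 0, 5, 15, 30 and 60 min were quenched in MeCN/H₂O (9:1), centrifuged and analysed by LC-MS/MS. Microsomal activity was confirmed in parallel with SLIGRL-NH₂; n = 3.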

Data set [4] has as its target T2, C3a anaphylatoxin chemotactic receptor (Homo sapiens) (UniProt Q16581).
T2 sequence (whole entry): T1 sequence (Q16581 whole entry)
The experiment in a line: (§1) Antagonist at C3a receptor in human LAD2 cells assessed as inhibition of C3a-induced beta-hexosaminidase release preincubated for 30 mins followed by C3a addition. The data set is classed as cell-based. The method, boiled down:
(§2)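 LAD2 mast cells grown with SCF, 1 × 10⁴ cells/well seeded overnight and presensitized overnight with IgE (100 ng/mL). Compounds preincubated 30 min at 37 °C in 0.1 M HEPES pH 7.4, then C3a added and β-hexosaminidase release measured. IC50 is concentration inhibiting 50% of release induced by 100 nM C3a; n ≥ 3.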

The target in data set [5] is T1, C3a anaphylatoxin chemotactic receptor. The description is as §1. It is filed as cell-based. A digest of the protocol: as §2
The target of data set [6] is T2, C3a anaphylatoxin chemotactic receptor (Homo sapiens). The experiment in a line: Potency index, ratio of SB290157 IC50 to test compound IC50 for antagonist activity at C3a receptor in human LAD2 cells assessed as inhibition of C3a-induced beta-hexosaminidase release. It is filed as cell-based.
Data set [7] can be described thus: AUC (0 to 8 hrs) in Wistar rat at 10 mg/kg, po by LC-MS/MS analysis. The data set is classed as ADME, organism-based. Also on record: dose 10 mg/kg, time < 8 hr, route oral. Conditions: in vivo. The method, boiled down: (§3)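 Male Wistar rats with jugular vein catheter, fasted overnight; dosed p.o. by gavage in olive oil or i.v. via catheter in 50% DMSO. Blood drawn from conscious unrestrained rats 5 min before dosing, then 5, 15, 30 min and 1–8 h after. Volume replaced with heparinized saline. Rats fed after 4 h sample. n = 3 per route.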

Data set [8] can be described thus: Tmax in Wistar rat at 10 mg/kg, po by LC-MS/MS analysis. It is filed as ADME, organism-based. Conditions: in vivo. The method, boiled down: as §3
The nature of data set [9]: Cmax in Wistar rat at 10 mg/kg, po by LC-MS/MS analysis. The data set is classed as ADME, organism-based. More on the design: dose 10 mg/kg, route oral. To be noted: in vivo. The method, boiled down:
as §3

Data set [10] in a line: AUC (0 to 8 hrs) in Wistar rat at 1 mg/kg, iv by LC-MS/MS analysis. It is filed as ADME, organism-based. More on the design: time < 8 hr, dose 1 mg/kg, route intravenous. To be noted: in vivo. A digest of the protocol: as §3
A short description of data set [11]: Volume of distribution in Wistar rat at 1 mg/kg, iv by LC-MS/MS analysis. It is filed as ADME, organism-based. To be noted: in vivo. The method, boiled down: as §3
Data set [12] can be described thus: Clearance in Wistar rat at 1 mg/kg, iv by LC-MS/MS analysis. To be noted: in vivo. The data set is classed as ADME, organism-based. The method, boiled down: as §3
Data set [13] concerns Rattus norvegicus. The experiment in a line: Antiinflammatory activity in Wistar rat model of BR103-induced paw edema assessed as reduction in Tnf gene expression at 10 mg/kg, po administered via gavage pretreated for 2 hrs followed by BR103 challenge and measured after 30 mins by SYBR green dye based RT-PCR analysis. The data set is classed as functional, organism-based. The method, boiled down: (§4)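 Rats given 10 mg/kg p.o. in olive oil 2 h before i.pl. BR103 (350 μg/paw). Paws collected 0.5 h after agonist and homogenized in TRIsure for RNA. qPCR run in duplicate, normalized to Hprt, with fold change relative to sham. n = 3–5 male Wistar rats per group.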

In data set [14] the test system is Rattus norvegicus. The data set is described as follows: Antiinflammatory activity in Wistar rat model of BR103-induced paw edema assessed as reduction in Il1b gene expression at 10 mg/kg, po administered via gavage pretreated for 2 hrs followed by BR103 challenge and measured after 30 mins by SYBR green dye based RT-PCR analysis. The data set is classed as functional, organism-based. The method, boiled down: as §4

Data set [15] deals with Rattus norvegicus. The data set is described as follows: Antiinflammatory activity in Wistar rat model of BR103-induced paw edema assessed as reduction in Ccl2 gene expression at 10 mg/kg, po administered via gavage pretreated for 2 hrs followed by BR103 challenge and measured after 30 mins by SYBR green dye based RT-PCR analysis. It is filed as functional, organism-based. A digest of the protocol: as §4

The subject of data set [16] is Rattus norvegicus. The data set is described as follows: Antiinflammatory activity in Wistar rat model of BR103-induced paw edema assessed as increase in number of intact mast cells at 10 mg/kg, po administered via gavage pretreated for 2 hrs followed by BR103 challenge and measured after 30 mins by alcian blue/safranin O staining-based histopathological analysis. The data set is classed as functional, organism-based. The method, boiled down: (§5)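 Male Wistar rats 7–8 weeks old, given 10 mg/kg p.o. in olive oil 2 h before i.pl. BR103 (350 μg/paw). Sham/control received olive oil. Left paw plantar tissue taken 30 min after agonist and fixed in formalin. Frozen 5 μm sections stained with alcian blue/safranin O, or immunostained for tryptase, histamine or ED1. Positive cells quantified; n = 5 per group, one-way ANOVA.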

Data set [17] has as its system Rattus norvegicus. The data set is described as follows: Antiinflammatory activity in Wistar rat model of BR103-induced paw edema assessed as inhibition of activation/degranulation of mast cells at 10 mg/kg, po administered via gavage pretreated for 2 hrs followed by BR103 challenge and measured after 30 mins by tryptase staining-based microscopic analysis. It is filed as functional, organism-based. The method, boiled down: as §5

Data set [18] has as its system Rattus norvegicus. The data set is described as follows: Antiinflammatory activity in Wistar rat model of BR103-induced paw edema assessed as reduction in hind paw swelling at 10 to 30 mg/kg, po administered via gavage pretreated for 2 hrs followed by BR103 challenge and measured after 30 mins by digital caliper method.

With `Cc1cc(C(c2ccc(Cl)cc2)c2ccc(Cl)cc2)sc1C(=O)N[C@@H](CCCNC(=N)N)C(=O)O`, the EC50 in data set [1] (read-out: EC50) and in data set [1] (read-out: pEC50 (converted)) was more than 100 µM throughout. The Stability entry in data set [2] and in data set [3] was “Stable” throughout. Further, the inhibition entry in data set [4] was “Dose-dependent effect”. Further, in data set [5], the half-inhibitory concentration (IC50) turned out to be 0.008 µM. Moreover, in data set [6], the Ratio IC50 came out at 100. In addition, the values for the AUC(0-t) at 8 h in data set [7] and in data set [10] were 478 ng·h/mL and 3800 ng·h/mL, respectively. Besides, the time of peak concentration (Tmax) in [8] amounted to 5 h. This compound also yielded a Cmax in [9] of 88 ng/mL. This compound also came in with a Vd in data set [11] of 0.1 L. The same compound displayed a clearance in [12] of 4.4 mL/min/kg. Besides, the outcome with Rattus norvegicus [13], in the data set with Rattus norvegicus [14], in the data set with Rattus norvegicus [15], in the data set with Rattus norvegicus [16] and with Rattus norvegicus [17] was Active. In the data set with Rattus norvegicus [18], the outcome was inactive.
